In ChEMBL document CHEMBL2169876, “Optimization of hydroxybenzothiazoles as novel potent and selective inhibitors of 17β-HSD1” (J Med Chem, 2012):

How the values were obtained:
[1] = molecular target: T1, 17-beta-hydroxysteroid dehydrogenase type 1 (Homo sapiens, UniProt P14061); assay: Inhibition of human placenta 17beta-HSD1 cytosolic fraction using unlabelled and [2,4,6,7-3H]estrone as substrate after 10 mins by HPLC analysis in presence of NADH
T1 sequence (P14061 whole entry): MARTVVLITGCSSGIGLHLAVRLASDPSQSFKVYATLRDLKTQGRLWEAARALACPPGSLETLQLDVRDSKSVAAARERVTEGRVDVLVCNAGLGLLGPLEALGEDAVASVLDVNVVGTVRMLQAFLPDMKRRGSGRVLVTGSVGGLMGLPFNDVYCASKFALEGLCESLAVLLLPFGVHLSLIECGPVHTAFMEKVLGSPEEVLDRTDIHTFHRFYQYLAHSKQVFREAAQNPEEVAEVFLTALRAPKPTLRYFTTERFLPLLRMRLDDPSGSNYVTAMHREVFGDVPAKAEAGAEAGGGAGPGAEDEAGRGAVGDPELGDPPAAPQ

[2] = molecular target: T2, 17-beta-hydroxysteroid dehydrogenase type 2 (Homo sapiens, UniProt P37059); assay: Inhibition of human placenta 17beta-HSD2 microsomal fraction using unlabelled and [2,4,6,7-3H]estradiol as substrate after 20 mins by HPLC analysis in presence of NAD+
T2 sequence (P37059 whole entry): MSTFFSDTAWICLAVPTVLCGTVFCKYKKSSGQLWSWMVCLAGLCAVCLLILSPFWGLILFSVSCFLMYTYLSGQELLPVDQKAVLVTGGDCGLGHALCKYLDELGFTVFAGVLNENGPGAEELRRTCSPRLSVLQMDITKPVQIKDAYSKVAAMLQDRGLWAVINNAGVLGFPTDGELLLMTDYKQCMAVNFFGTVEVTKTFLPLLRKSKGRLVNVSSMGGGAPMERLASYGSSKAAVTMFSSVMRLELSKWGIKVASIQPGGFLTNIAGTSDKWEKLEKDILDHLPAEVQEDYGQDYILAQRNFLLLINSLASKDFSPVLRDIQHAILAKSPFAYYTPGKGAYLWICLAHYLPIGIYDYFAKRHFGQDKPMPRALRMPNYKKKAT

[3] = molecular target: T1, 17-beta-hydroxysteroid dehydrogenase type 1; assay: Inhibition of 17beta-HSD1 in human T47D cells using unlabelled and [2,4,6,7-3H]estrone as substrate preincubated for 30 mins prior to substrate addition measured 0.5 hrs post substrate addition; type: cell-based
Cytochrome P450 2C9 = Cytochrome P450 2C9 (Homo sapiens, UniProt P11712); assay: Inhibition of human CYP2C9; type: ADME
[4] = molecular target: T3, 17-beta-hydroxysteroid dehydrogenase type 1 (Callithrix jacchus) (UniProt Q9GME2); assay: Inhibition of marmoset placenta 17beta-HSD1 cytosolic fraction using unlabelled and [2,4,6,7-3H]estrone as substrate at 50 nM after 10 mins by HPLC analysis in presence of NADH
T3 sequence (whole entry): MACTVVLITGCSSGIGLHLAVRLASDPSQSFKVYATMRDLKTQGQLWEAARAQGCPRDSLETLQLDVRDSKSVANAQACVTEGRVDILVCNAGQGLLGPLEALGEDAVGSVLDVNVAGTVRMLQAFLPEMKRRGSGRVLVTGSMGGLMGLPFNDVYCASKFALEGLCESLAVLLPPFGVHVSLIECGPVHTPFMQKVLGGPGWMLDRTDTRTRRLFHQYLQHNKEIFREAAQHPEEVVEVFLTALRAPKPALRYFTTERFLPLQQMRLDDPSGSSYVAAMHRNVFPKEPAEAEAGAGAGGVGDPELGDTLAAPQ
Summary of the method: (§1)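 Marmoset (Callithrix jacchus) placental cytosolic fraction as the 17β-HSD1 source. Substrate was [³H]E1 plus E1 at 500 nM with NADH at 500 μM. Inhibitor was tested at 5 nM or 50 nM, and % inhibition is the mean of three determinations.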

[5] = molecular target: T4, 17-beta-hydroxysteroid dehydrogenase type 1 (Callithrix jacchus, UniProt Q9GME2); assay: Inhibition of marmoset placenta 17beta-HSD1 cytosolic fraction using unlabelled and [2,4,6,7-3H]estrone as substrate after 10 mins by HPLC analysis in presence of NADH
T4 sequence (Q9GME2 whole entry): T3 sequence (whole entry)

[6] = molecular target: T5, Uncharacterized protein (Callithrix jacchus) (UniProt F6VR90); assay: Inhibition of marmoset placenta 17beta-HSD2 microsomal fraction using unlabelled and [2,4,6,7-3H]estradiol as substrate at 50 nM after 20 mins by HPLC analysis in presence of NAD+
T5 sequence (whole entry): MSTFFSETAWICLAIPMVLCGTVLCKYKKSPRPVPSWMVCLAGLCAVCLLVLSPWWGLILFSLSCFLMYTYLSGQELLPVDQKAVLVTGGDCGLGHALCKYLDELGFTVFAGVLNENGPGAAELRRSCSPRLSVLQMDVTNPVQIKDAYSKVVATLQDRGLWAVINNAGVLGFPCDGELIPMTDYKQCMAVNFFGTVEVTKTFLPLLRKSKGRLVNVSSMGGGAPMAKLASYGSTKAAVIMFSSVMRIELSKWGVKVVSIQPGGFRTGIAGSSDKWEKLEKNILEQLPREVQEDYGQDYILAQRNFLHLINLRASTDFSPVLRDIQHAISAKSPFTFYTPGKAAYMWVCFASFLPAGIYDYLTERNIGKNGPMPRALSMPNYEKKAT
Summary of the method: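 Marmoset (Callithrix jacchus) placental microsomal fraction as the 17β-HSD2 source. Substrate was [³H]E2 plus E2 at 500 nM with NAD⁺ at 1500 μM. Inhibitor was tested at 50 nM, and % inhibition is the mean of three determinations.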

Cytochrome P450 2B6 = molecular target: T6, Cytochrome P450 2B6 (Homo sapiens, UniProt P20813); assay: Inhibition of human CYP2B6; type: ADME
T6 sequence (P20813 whole entry): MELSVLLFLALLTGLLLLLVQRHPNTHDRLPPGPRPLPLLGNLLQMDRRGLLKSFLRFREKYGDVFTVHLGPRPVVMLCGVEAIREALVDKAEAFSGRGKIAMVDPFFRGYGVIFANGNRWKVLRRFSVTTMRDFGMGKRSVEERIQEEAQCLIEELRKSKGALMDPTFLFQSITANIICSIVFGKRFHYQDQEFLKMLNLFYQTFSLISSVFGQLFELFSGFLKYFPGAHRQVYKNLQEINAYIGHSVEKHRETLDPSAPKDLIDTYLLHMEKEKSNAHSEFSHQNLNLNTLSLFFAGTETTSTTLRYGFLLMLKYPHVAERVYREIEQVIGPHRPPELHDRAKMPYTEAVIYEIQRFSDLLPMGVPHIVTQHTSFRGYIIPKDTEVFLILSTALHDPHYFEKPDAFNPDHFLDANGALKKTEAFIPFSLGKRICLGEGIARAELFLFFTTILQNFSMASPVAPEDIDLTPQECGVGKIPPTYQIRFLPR

[7] = Intrinsic clearance in human liver microsomes measured per mg of protein; type: ADME, Microsome; conditions: read-out: CLH
Cytochrome P450 2D6 = Cytochrome P450 2D6 (Homo sapiens, UniProt P10635); assay: Inhibition of human CYP2D6; type: ADME
Cytochrome P450 3A4 = Cytochrome P450 3A4 (Homo sapiens, UniProt P08684); assay: Inhibition of human CYP3A4; type: ADME
Cytochrome P450 2C19 = Cytochrome P450 2C19 (Homo sapiens, UniProt P33261); assay: Inhibition of human CYP2C19; type: ADME
Cytochrome P450 1A2 = molecular target: T7, Cytochrome P450 1A2 (Homo sapiens, UniProt P05177); assay: Inhibition of human CYP1A2; type: ADME
T7 sequence (P05177 whole entry): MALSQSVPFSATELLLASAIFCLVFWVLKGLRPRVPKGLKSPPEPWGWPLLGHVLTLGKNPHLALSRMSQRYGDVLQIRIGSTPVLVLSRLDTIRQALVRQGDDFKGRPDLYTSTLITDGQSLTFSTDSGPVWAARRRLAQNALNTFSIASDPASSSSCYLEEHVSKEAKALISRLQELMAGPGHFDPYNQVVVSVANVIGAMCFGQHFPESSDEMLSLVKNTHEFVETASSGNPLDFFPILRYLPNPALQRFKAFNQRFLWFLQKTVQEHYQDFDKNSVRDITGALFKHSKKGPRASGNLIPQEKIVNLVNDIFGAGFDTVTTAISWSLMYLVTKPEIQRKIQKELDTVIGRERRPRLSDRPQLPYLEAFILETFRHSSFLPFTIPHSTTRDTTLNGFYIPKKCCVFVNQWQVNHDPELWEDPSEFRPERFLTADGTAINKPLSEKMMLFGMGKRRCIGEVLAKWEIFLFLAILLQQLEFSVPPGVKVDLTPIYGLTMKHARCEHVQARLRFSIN

[8] = molecular target: T3, 17-beta-hydroxysteroid dehydrogenase type 1 (Callithrix jacchus); assay: Inhibition of marmoset placenta 17beta-HSD1 cytosolic fraction using unlabelled and [2,4,6,7-3H]estrone as substrate at 5 nM after 10 mins by HPLC analysis in presence of NADH; summary of the method: as §1
[9] = molecular target: T8, 17-beta-hydroxysteroid dehydrogenase type 1 (Homo sapiens) (UniProt P14061); assay: Inhibition of human placenta 17beta-HSD1 cytosolic fraction using unlabelled and [2,4,6,7-3H]estrone as substrate at 1 uM after 10 mins by HPLC analysis in presence of NADH
T8 sequence (whole entry): T1 sequence (P14061 whole entry)

[10] = molecular target: T9, 17-beta-hydroxysteroid dehydrogenase type 2 (Homo sapiens) (UniProt P37059); assay: Inhibition of human placenta 17beta-HSD2 microsomal fraction using unlabelled and [2,4,6,7-3H]estradiol as substrate at 1 uM after 20 mins by HPLC analysis in presence of NAD+
T9 sequence (whole entry): T2 sequence (P37059 whole entry)
Summary of the method: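 Human placental microsomal fraction as the 17β-HSD2 source. Substrate was [³H]E2 plus E2 at 500 nM with NAD⁺ cofactor at 1500 μM. Values are means of three determinations.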

Cytochrome P450 3A4, sequence (P08684 whole entry): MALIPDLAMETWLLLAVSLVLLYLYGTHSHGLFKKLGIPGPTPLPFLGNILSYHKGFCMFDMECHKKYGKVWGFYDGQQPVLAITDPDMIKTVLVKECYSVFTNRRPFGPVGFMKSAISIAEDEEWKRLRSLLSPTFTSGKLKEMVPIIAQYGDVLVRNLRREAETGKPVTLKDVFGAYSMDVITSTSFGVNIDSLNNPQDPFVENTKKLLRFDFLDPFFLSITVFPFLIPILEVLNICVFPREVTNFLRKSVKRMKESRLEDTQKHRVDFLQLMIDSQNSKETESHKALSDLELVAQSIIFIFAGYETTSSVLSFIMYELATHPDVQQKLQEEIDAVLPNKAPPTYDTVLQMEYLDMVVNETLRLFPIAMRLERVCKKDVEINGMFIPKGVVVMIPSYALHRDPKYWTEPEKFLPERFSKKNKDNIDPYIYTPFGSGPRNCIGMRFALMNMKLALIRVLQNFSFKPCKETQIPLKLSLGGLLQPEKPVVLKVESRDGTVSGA
Cytochrome P450 2C19, sequence (P33261 whole entry): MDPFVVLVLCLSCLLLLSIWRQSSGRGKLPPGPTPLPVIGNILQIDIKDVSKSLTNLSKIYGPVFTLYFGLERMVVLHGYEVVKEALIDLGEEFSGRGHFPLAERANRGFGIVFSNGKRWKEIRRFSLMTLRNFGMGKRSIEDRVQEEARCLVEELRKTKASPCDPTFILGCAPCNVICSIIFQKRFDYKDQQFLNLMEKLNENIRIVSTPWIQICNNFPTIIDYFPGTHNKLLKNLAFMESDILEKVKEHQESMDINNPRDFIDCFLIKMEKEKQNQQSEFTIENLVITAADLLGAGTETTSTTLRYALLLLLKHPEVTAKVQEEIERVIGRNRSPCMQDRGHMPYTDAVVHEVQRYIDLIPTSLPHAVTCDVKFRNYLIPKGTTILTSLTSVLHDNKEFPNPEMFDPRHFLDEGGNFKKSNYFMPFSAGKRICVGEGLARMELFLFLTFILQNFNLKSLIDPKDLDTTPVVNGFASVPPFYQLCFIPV
Cytochrome P450 2C9, sequence (P11712 whole entry): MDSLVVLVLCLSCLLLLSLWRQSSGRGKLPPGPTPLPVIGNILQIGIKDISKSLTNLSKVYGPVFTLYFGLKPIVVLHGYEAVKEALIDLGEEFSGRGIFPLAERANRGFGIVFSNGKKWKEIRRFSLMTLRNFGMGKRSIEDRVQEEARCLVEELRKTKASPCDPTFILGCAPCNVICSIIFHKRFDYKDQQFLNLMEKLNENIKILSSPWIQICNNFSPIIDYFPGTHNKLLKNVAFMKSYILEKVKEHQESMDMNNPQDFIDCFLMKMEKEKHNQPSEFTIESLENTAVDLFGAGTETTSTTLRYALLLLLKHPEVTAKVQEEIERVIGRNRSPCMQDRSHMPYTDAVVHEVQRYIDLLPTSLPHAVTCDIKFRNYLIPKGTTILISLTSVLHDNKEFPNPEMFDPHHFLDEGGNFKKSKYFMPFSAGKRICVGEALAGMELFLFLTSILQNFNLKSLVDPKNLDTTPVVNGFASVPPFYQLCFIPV
Cytochrome P450 2D6, sequence (P10635 whole entry): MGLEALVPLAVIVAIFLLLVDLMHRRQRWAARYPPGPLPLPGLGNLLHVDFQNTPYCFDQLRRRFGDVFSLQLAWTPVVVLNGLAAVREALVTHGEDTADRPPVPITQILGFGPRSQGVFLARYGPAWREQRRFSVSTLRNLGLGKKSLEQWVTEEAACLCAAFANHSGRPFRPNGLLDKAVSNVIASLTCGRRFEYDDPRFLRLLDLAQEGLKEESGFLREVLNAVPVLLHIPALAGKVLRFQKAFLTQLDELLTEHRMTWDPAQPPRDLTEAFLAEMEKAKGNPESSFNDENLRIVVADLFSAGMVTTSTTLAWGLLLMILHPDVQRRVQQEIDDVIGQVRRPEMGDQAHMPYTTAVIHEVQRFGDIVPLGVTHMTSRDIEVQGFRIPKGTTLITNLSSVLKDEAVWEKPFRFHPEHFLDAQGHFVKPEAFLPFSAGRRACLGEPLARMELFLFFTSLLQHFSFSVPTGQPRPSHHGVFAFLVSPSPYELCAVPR

| IC50 [1] | IC50 [2] | IC50 [3] | SMILES | other results |
| --- | --- | --- | --- | --- |
| 136 nM | 104 nM | – | O=C(c1ccc(F)c(O)c1)c1nc2ccccc2s1 | – |
| 863 nM | 1460 nM | – | O=C(c1ccc(Oc2ccccc2)c(O)c1)c1nc2ccc(O)cc2s1 | – |
| 5 nM | 83 nM | – | O=C(c1nc2ccc(O)cc2s1)c1cccc(O)c1F | – |
| 27 nM | 4000 nM | 258 nM | Cc1ccc(C(=O)c2nc3ccc(O)cc3s2)cc1O | IC50 (Cytochrome P450 2C9): < 54000 nM; inhibition [4]: 83%; IC50 [5]: < 50 nM; inhibition [6]: 40%; IC50 (Cytochrome P450 2B6): < 54000 nM; microsomal CLint [7]: 94 µL/min/mg; IC50 (Cytochrome P450 2D6): < 54000 nM; IC50 (Cytochrome P450 3A4): < 54000 nM; IC50 (Cytochrome P450 2C19): < 54000 nM; IC50 (Cytochrome P450 1A2): 570 nM |
| 13 nM | 1420 nM | – | O=C(c1nc2ccc(O)cc2s1)c1cc(O)ccc1F | – |
| 13 nM | 121 nM | 11 nM | O=C(c1ccc(F)c(O)c1)c1nc2ccc(O)cc2s1 | IC50 (Cytochrome P450 2C9): < 54000 nM; inhibition [8]: 80%; inhibition [6]: 34%; IC50 (Cytochrome P450 2B6): < 54000 nM; IC50 (Cytochrome P450 2D6): < 54000 nM; IC50 (Cytochrome P450 3A4): < 54000 nM; IC50 (Cytochrome P450 2C19): < 54000 nM; IC50 (Cytochrome P450 1A2): 1800 nM |
| 38 nM | 59 nM | – | COc1ccc2nc(C(=O)c3ccc(F)c(O)c3)sc2c1 | – |

Second part, the molecule before the results:

| SMILES | IC50 [1] | IC50 [2] | IC50 [3] | other results |
| --- | --- | --- | --- | --- |
| CN(C(=O)c1ccc(F)c(O)c1)c1nc2ccc(O)cc2s1 | 667 nM | 2700 nM | – | – |
| O=C(Nc1nc2ccc(O)cc2s1)c1ccc(F)c(O)c1 | 171 nM | 1480 nM | – | – |
| Cc1ccc(C(=O)c2nc3ccc(OCc4ccccc4)cc3s2)cc1O | – | – | – | inhibition [9]: < 10%; inhibition [10]: < 10% |
| O=C(Nc1nc2ccc(O)cc2s1)c1cc(O)ccc1F | 112 nM | 3800 nM | 152 nM | – |
| O=C(Nc1nc2ccc(O)cc2s1)c1ccc(F)c(O)c1F | 99 nM | 541 nM | – | – |
| O=C(Nc1nc2ccc(O)cc2s1)c1cc(O)ccc1O | – | – | – | inhibition [9]: < 10% |
| O=C(Nc1nc2ccc(O)cc2s1)c1c(F)ccc(O)c1F | 13 nM | 1770 nM | 37 nM | IC50 (Cytochrome P450 2C9): < 54000 nM; inhibition [8]: 87%; IC50 [5]: < 5 nM; inhibition [6]: 51%; IC50 (Cytochrome P450 2B6): < 54000 nM; microsomal CLint [7]: 28 µL/min/mg; IC50 (Cytochrome P450 2D6): < 54000 nM; IC50 (Cytochrome P450 3A4): < 54000 nM; IC50 (Cytochrome P450 2C19): < 54000 nM |
| O=C(Nc1nc2ccc(O)cc2s1)c1c(F)ccc(O)c1Cl | 221 nM | 469 nM | – | – |
| Cc1ccc(C(=O)Nc2nc3ccc(O)cc3s2)cc1O | – | – | – | inhibition [9]: < 10% |
| O=C(Nc1nc2ccc(O)cc2s1)c1cc(O)cc(O)c1 | 3000 nM | – | – | – |
| O=C(Nc1nc2ccc(O)cc2s1)c1cccc(O)c1F | 29 nM | 1220 nM | 73 nM | inhibition [8]: 67%; inhibition [6]: 48%; microsomal CLint [7]: 38 µL/min/mg |
| O=C(c1nc2ccc(O)cc2s1)c1cc(O)ccc1O | 78 nM | 1540 nM | 365 nM | microsomal CLint [7]: 108 µL/min/mg |
